Compound activity: PubChem, several laboratories
Sampled rows, rich in hits. Any-hit rate of the full collection: about 1.8%.
STAT1 blocker: reduces IFN-gamma driven STAT1 reporter signal. NIH 3T3 STAT1-luciferase reporter, luminescence. inhibition, % at 5.5 µM. hit rate 0.35% among 200,000. AID 920;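 active = inhibition above a set limit, the mean inhibition across all tested compounds plus 3 SD, cut at about 34% in these data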
STAT3 inh: inhibitors of IL-6 induced STAT3 signaling; U3A cells, IL-6 STAT3-luciferase reporter, luminescence; host cell line lacks STAT1; hit rate 0.89% among 190,000; inhibition, % at 5.5 µM;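 active = inhibition above the mean inhibition across all screened compounds plus 3 SD, cut at about 44% in these data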
PPC-1+TRAIL kill: PPC-1 cancer cell killing with TRAIL present. AID 1443. cell killing (% activity), % at 4 µM or 5 µM. PPC-1 cells + TRAIL, ATPLite viability luminescence. hit rate 0.41% among 220,000;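 active = cell killing above 50% in the first pass at 4 µM, then a duplicate retest at 5 µM averaging 50% or more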
C8 TRAIL sens: caspase-8 TRAIL sensitization | NB7+C8 cells + TRAIL, ATPlite viability luminescence | inhibition (viability loss, TRAIL sensitization), % at 10 µM | hit rate 1% among 360,000 | AID 624354;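 active = compounds causing at least 50% loss of cell viability in the single-dose screen, relative to plate controls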
STAT3 activator: activators of IL-6 induced STAT3 signaling | U3A cells, IL-6 STAT3-luciferase reporter, luminescence; 100% = signal with IL-6 EC80 alone | activation (% of control), % at 5.6 µM | hit rate 0.91% among 190,000;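 active = activation above the screen-wide mean of compound activation plus 3 SD, cut at about 130% in these data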
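Detection: reporter luminescence signal / Assay system: STAT1-lacking human U3A cells, STAT3 luciferase reporter / Incubation: compound pre-incubation 1 h before IL-6, then 6 h stimulation at 37 °C / Control set: IL-6-only high control / Read-out: % activation relative to IL-6 control / Probe or stimulus: Interleukin-6, 33 ng/mL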
PPC1 cytotox: PPC-1 cell cytotoxicity; PPC-1 viability, ATPlite luminescence, overnight; hit rate 50% among 1,200; shares compounds with PPC-1+TRAIL kill; AID 1447; cytotoxicity, % at 5 µM;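 active = reconfirmed compounds whose average cytotoxicity reaches 50% or more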
Of the large screens only hits and unclear results are named; the others gave an inactive call (follow-up assays come after a bar, where shown).

CCCCn1nnnc1C(CCSC)N1CCC(n2c(=O)[nH]c3ccccc32)CC1 (stereo not given)	none (no result: STAT1 blocker, STAT3 inh, PPC-1+TRAIL kill, STAT3 activator)
CCC1(OC(=O)CN)C(=O)OCc2c1cc1n(c2=O)Cc2cc3ccccc3nc2-1 (stereo not given)	none (no result: STAT1 blocker, STAT3 inh, STAT3 activator) | PPC1 cytotox inactive
CC(=O)OC[C@]12CCC(C)=C[C@H]1O[C@@H]1[C@H](O)[C@@H](OC(C)=O)[C@@]2(C)[C@]12CO2	PPC-1+TRAIL kill 64.7, C8 TRAIL sens 89.4 (no result: STAT1 blocker, STAT3 inh, STAT3 activator) | PPC1 cytotox 63.4
CN1C(=O)N(C)C(=O)C2(Cc3cc(NC(=O)c4ccc(F)cc4)ccc3N3CCCC32)C1=O (stereo not given)	none (no result: STAT1 blocker, STAT3 inh, PPC-1+TRAIL kill, STAT3 activator)
CCN1/C(=C\C=C\C2=[N+](CC)c3ccccc3C2(C)C)C(C)(C)c2ccccc21	STAT1 blocker 55.5, STAT3 inh 100.1, PPC-1+TRAIL kill 55.2, C8 TRAIL sens 76.8 | PPC1 cytotox 60.5
COC1CC(OC2CCC3(C)C(CCC4C3CCC3(C)C(C5=CC(=O)OC5)C(OC(C)=O)CC43O)C2)OC(C)C1OC1OC(COC2OC(CO)C(O)C(O)C2O)C(O)C(O)C1O (stereo not given)	none (no result: STAT1 blocker, STAT3 inh, C8 TRAIL sens, STAT3 activator) | PPC1 cytotox 55.6
C=C(C=O)CC1CC(O)[C@]2(C)OC3CC4OC5C[C@]6(C)O[C@]7(C)CCC8OC9C[C@]%10(C)OC%11C(C)=CC(=O)OC%11CC%10OC9C[C@@H](C)C8OC7CC6O[C@]5(C)CC5OC5C4OC3CC2O1 (stereo not given in full)	PPC-1+TRAIL kill 80.3, C8 TRAIL sens 96.3 (no result: STAT3 inh, STAT3 activator) | PPC1 cytotox 78.4
CC1(CCO)C(=O)NC(=S)NC1=O	none (no result: STAT1 blocker, STAT3 inh, PPC-1+TRAIL kill, STAT3 activator)
CCn1c(O)c(C=NCCN2CCOCC2)c(=O)[nH]c1=S	none (no result: STAT1 blocker, STAT3 inh, STAT3 activator)
NC(=S)c1cn(C2OC(CO)C(O)C2O)c2ncnc(N)c12 (stereo not given)	PPC-1+TRAIL kill 55.2, C8 TRAIL sens 67.2 (no result: STAT1 blocker, STAT3 inh, STAT3 activator) | PPC1 cytotox 54.7
COc1ccccc1N1CCN(Cc2ccccc2F)CC1	none | PPC1 cytotox inactive
COc1ccc(-n2c(-c3ccccc3[N+](=O)[O-])nc3ccccc3c2=O)cc1	none (no result: STAT1 blocker, STAT3 inh, PPC-1+TRAIL kill, STAT3 activator)
Cn1ccnc1P(=S)(c1nccn1C)N1CCOCC1	none | PPC1 cytotox inactive
O=C(Cc1ccccc1F)N1CCN(CC(=O)N2CCCC2)CC1	none (no result: STAT1 blocker, STAT3 inh, PPC-1+TRAIL kill, STAT3 activator)
COC(=O)C(C)Oc1cc(C)cc2oc(=O)c3c(c12)CCCC3 (stereo not given)	none | PPC1 cytotox inactive
CC[C@@]1(O)C(=O)OCc2c1cc1n(c2=O)Cc2cc3ccccc3nc2-1	none (no result: STAT1 blocker, STAT3 inh, C8 TRAIL sens, STAT3 activator)
C=CCCC1(C(C)C)C(=O)NC(=S)NC1=O	none (no result: STAT1 blocker, STAT3 inh, PPC-1+TRAIL kill, STAT3 activator)
C=C1C(=O)O[C@@H]2C[C@@H](C)[C@@H]3C=CC(=O)[C@@]3(C)[C@@H](O)[C@H]12	PPC-1+TRAIL kill 59.7, C8 TRAIL sens 77.2 (no result: STAT1 blocker, STAT3 inh, STAT3 activator) | PPC1 cytotox 57.2
Cc1cnc(NC(=O)CN2CCCCC2)s1	none (no result: STAT1 blocker, STAT3 inh, PPC-1+TRAIL kill, STAT3 activator)
C=C(CO)CC1CC(O)[C@]2(C)OC3CC4OC5C[C@]6(C)O[C@]7(C)CCC8OC9C[C@]%10(C)OC%11C(C)=CC(=O)OC%11CC%10OC9C[C@@H](C)C8OC7CC6O[C@]5(C)C/C=C\C4OC3CC2O1 (stereo not given in full)	none (no result: STAT3 inh, STAT3 activator)
